Active and inactive are the calls of the source. No cut-off for these calls is given here.
Experiments:
OC2 [1] = test: Activation of phospholipase A2/C in human OC2 cells assessed as increase in intracellular calcium level at 1 uM; type: cell-based
Procedure, shortened: (§1)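 OC2 cells trypsinized (10^6/mL), recovered 1 h in culture medium, loaded with 2 µM fura-2/AM for 30 min at 25 °C, washed and resuspended in Ca2+-containing buffer pH 7.4 (NaCl 140, KCl 5, MgCl2 1, CaCl2 2, HEPES 5, glucose 5 mM). 0.5 million cells/mL stirred at 25 °C. Ratio of 340/380 nm excitation read at 510 nm emission every 1 s. Calibrated with Triton X-100 and EGTA, Kd 155 nM.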

[2] = (§2) Cytotoxicity in human OC2 cells assessed as decrease in cell viability after 24 hrs by crystal violate assay; type: functional, cell-based; details: OC2, 24 h
Procedure, shortened: (§3)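 OC2 cells in RPMI with 10% heat-inactivated FCS at 37 °C, 5% CO2. Plated at 1 × 10^4 per well and grown overnight. At about 70% confluence, medium replaced with compound at 0-100 µM from a DMSO stock (final DMSO <0.5%, DMSO as control) for 24 h. Cell number by crystal violet elution, expressed as percent of control. n=5.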

OC2 [3] = test: Activation of phospholipase A2/C in human OC2 cells assessed as increase in intracellular calcium level at 0.1 uM; type: cell-based; procedure, shortened: as §1
OC2 [4] = test: Activation of phospholipase A2/C in human OC2 cells assessed as increase in intracellular calcium level at 100 uM; type: cell-based; procedure, shortened: as §1
OC2 [5] = test: Activation of phospholipase A2/C in human OC2 cells assessed as increase in intracellular calcium level at 100 uM in presence of thapsigargin; type: cell-based
OC2 [6] = test: Activation of phospholipase A2/C in human OC2 cells assessed as decrease in intracellular calcium release at 100 uM in presence of Calcium entry blocker La3+; type: cell-based; procedure, shortened: as §1
OC2 [7] = test: Activation of phospholipase A2/C in human OC2 cells assessed as increase in intracellular calcium level in presence of phospholipase-A2 inhibitor aristolochc acid; type: cell-based; procedure, shortened: as §1
OC2 [8] = test: Activation of phospholipase A2/C in human OC2 cells assessed as increase in intracellular calcium level at 100 uM in presence of PKA inhibitor H89; type: cell-based; procedure, shortened: as §1
OC2 [9] = test: Activation of phospholipase A2/C in human OC2 cells assessed as increase in intracellular calcium level at 100 uM in presence of PKC inhibitor GF109203X; type: cell-based; procedure, shortened: as §1
OC2 [10] = test: Activation of phospholipase A2/C in human OC2 cells assessed as increase in intracellular calcium level at 100 uM pretreated with phospholipase C inhibitor […] and ATP; type: cell-based
OC2 [11] = test: as §2; type: functional, cell-based; procedure, shortened: as §3
OC2 [12] = test: Activation of calcium channel in human OC2 cells assessed as increase in intracellular calcium […] in presence of La3+; type: cell-based; procedure, shortened: as §1
OC2 [13] = test: Activation of phospholipase A2/C in human OC2 cells assessed as increase in intracellular calcium level at 100 uM in presence of protein kinase C activator PMA

SMILES: COC(=O)C1=C(C)NC(C)=C(C(=O)OC)C1c1ccccc1[N+](=O)[O-]
- Activity (OC2 [1]): inactive

SMILES: COC(=O)C1=C(C)NC(C)=C(C(=O)OCCN(C)Cc2ccccc2)C1c1cccc([N+](=O)[O-])c1 (configuration not stated)
- Activity (OC2 [1]): inactive

SMILES: COc1ccc(CCN(C)CCCC(C#N)(c2ccc(OC)c(OC)c2)C(C)C)cc1OC (configuration not stated)
- Activity (OC2 [1]): inactive

SMILES: COc1ccc([C@@H]2Sc3ccccc3N(CCN(C)C)C(=O)[C@@H]2OC(C)=O)cc1
- Activity (OC2 [1]): inactive

SMILES: CCCCC[C@H](O)CC(=O)CCc1ccc(O)c(OC)c1 [GINGEROL]
- IC50 [2]: 74.2 µM

SMILES: CCCCC/C=C/C(=O)CCc1ccc(O)c(OC)c1 [SHOGAOL]
- Activity (OC2 [3]): inactive
- Activity (OC2 [4]): 68%
- Activity (OC2 [5]): inactive
- Activity (OC2 [6]): inactive
- Activity (OC2 [7]): inactive
- Activity (OC2 [8]): Active
- Activity (OC2 [9]): Active
- Activity (OC2 [10]): inactive
- IC50 [2]: 15.6 µM
- Activity (OC2 [11]): Dose-dependent effect
- Activity (OC2 [12]): inactive
- Activity (OC2 [13]): Active

From ChEMBL document CHEMBL1212891, “Effect of [6]-shogaol on cytosolic Ca2+ levels and proliferation in human oral cancer cells (OC2)” (J Nat Prod, 2010)
